Test results: ChEMBL document CHEMBL1926676, “Antimalarial β-carboline and indolactam alkaloids from Marinactinospora thermotolerans, a deep sea isolate” (J Nat Prod, 2011)

Columns and labels:
DU-145 = assay: Cytotoxicity against human DU145 cells after 48 hrs by MTT assay; assay type: functional, cell-based; details: DU-145, 48 h
Summary of the method: (§1)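 Cells grown in RPMI-1640 with 10% FBS, 37 °C, 5% CO2. Seeded at 2 × 10^3 cells per well and left 12 h. Compounds added in DMSO at various concentrations for 48 h. MTT (1 mg/mL in PBS) then added for 4 h at 37 °C. Formazan dissolved in DMSO and absorbance read.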

Plasmodium falciparum [1] = assay: Antiplasmodial activity against drug-sensitive Plasmodium falciparum 3D7 assessed as parasitaemia after 72 hrs using SYBR Green 1 staining by fluorescence method; assay type: functional, organism-based; details: 3D7, 72 h
Summary of the method: (§2)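 Blood-stage P. falciparum cultures at 0.2% parasitemia, 2% hematocrit, given serially diluted compound in quadruplicate; 72 h at 37 °C. Lysis buffer with SYBR Green I (0.2 μL/mL) added, 1 h in dark, then relative fluorescence read. IC50 by nonlinear regression of logistic dose-response curves.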

Plasmodium falciparum [2] = assay: Antiplasmodial activity against multidrug-resistant Plasmodium falciparum Dd2 assessed as parasitaemia after 72 hrs using SYBR Green 1 staining by fluorescence method; assay type: functional, organism-based; details: Dd2, 72 h; summary of the method: as §2
MDA-MB-231 = assay: Cytotoxicity against human MDA-MB-231 cells after 48 hrs by MTT assay; assay type: functional, cell-based; details: MDA-MB-231, 48 h; summary of the method: as §1
MCF7 = assay: Cytotoxicity against human MCF7 cells after 48 hrs by MTT assay; assay type: functional, cell-based; details: MCF7, 48 h; summary of the method: as §1
SMMC-7721 = assay: Cytotoxicity against human SMMC7721 cells after 48 hrs by MTT assay; assay type: functional, cell-based; details: SMMC-7721, 48 h; summary of the method: as §1
A549 = assay: Cytotoxicity against human A549 cells after 48 hrs by MTT assay; assay type: functional, cell-based; details: A549, 48 h; summary of the method: as §1
HeLa = assay: Cytotoxicity against human HeLa cells after 48 hrs by MTT assay; assay type: functional, cell-based; summary of the method: as §1
NCI-H460 = assay: Cytotoxicity against human NCI-H460 cells after 48 hrs by MTT assay; assay type: functional, cell-based; details: NCI-H460, 48 h; summary of the method: as §1
SW1990 = assay: Cytotoxicity against human SW1990 cells after 48 hrs by MTT assay; assay type: functional, cell-based; details: SW1990, 48 h; summary of the method: as §1

| SMILES | IC50 (DU-145) | IC50 (Plasmodium falciparum [1]) | IC50 (Plasmodium falciparum [2]) | IC50 (MDA-MB-231) | IC50 (MCF7) | IC50 (SMMC-7721) | IC50 (A549) | IC50 (HeLa) | IC50 (NCI-H460) | IC50 (SW1990) |
| --- | --- | --- | --- | --- | --- | --- | --- | --- | --- | --- |
| C=CC(C)(C)c1ccc2c3c(c[nH]c13)C[C@@H](CO)NC(=O)[C@H]([C@@H](C)CC)N2 | > 50 µM | 20.8 µM | 18.7 µM | > 50 µM | > 50 µM | > 50 µM | > 50 µM | > 50 µM | > 50 µM | > 50 µM |
| CC(=O)c1nc(C(=O)NCCc2ccccc2)cc2c1[nH]c1ccccc12 | > 50 µM | 3.09 µM | 3.38 µM | > 50 µM | > 50 µM | > 50 µM | > 50 µM | > 50 µM | > 50 µM | > 50 µM |
| CC(=O)c1nc(C(=O)NCCc2c[nH]c3ccccc23)cc2c1[nH]c1ccccc12 [MARINACARBOLINE D] | > 50 µM | 5.39 µM | 3.59 µM | > 50 µM | > 50 µM | > 50 µM | > 50 µM | > 50 µM | > 50 µM | > 50 µM |
| CC(=O)c1nc(C(=O)NCCc2ccc(O)cc2)cc2c1[nH]c1ccccc12 | > 50 µM | 16.6 µM | 15.6 µM | > 50 µM | > 50 µM | > 50 µM | > 50 µM | > 50 µM | > 50 µM | > 50 µM |
| COc1ccc(CCNC(=O)c2cc3c([nH]c4ccccc43)c(C(C)=O)n2)cc1 [MARINACARBOLINE A] | > 50 µM | 36 µM | 1.92 µM | > 50 µM | > 50 µM | > 50 µM | > 50 µM | > 50 µM | > 50 µM | > 50 µM |
| C=CC(C)(C)c1ccc2c3c(c[nH]c13)C[C@@H](CO)NC(=O)[C@H](C(C)C)N2C [PENDOLMYCIN] | > 50 µM |  |  | > 50 µM | > 50 µM | > 50 µM | > 50 µM | > 50 µM | > 50 µM | > 50 µM |
| C=CC(C)(C)c1ccc2c3c(c[nH]c13)C[C@@H](CO[C@@H]1O[C@@H](CO)[C@H](O)[C@@H](O)[C@@H]1O)NC(=O)[C@H]([C@@H](C)CC)N2C | > 50 µM | 10.4 µM | 5.03 µM | > 50 µM | > 50 µM | > 50 µM | > 50 µM | > 50 µM | > 50 µM | > 50 µM |
| C=CC(C)(C)c1ccc2c3c(c[nH]c13)C[C@@H](CO)NC(=O)[C@H]([C@@H](C)CC)N2C [METHYLPENDOLMYCIN] | > 50 µM |  |  | > 50 µM | > 50 µM | > 50 µM | > 50 µM | > 50 µM | > 50 µM | > 50 µM |
| CC(=O)c1nccc2c1[nH]c1ccccc12 | > 50 µM |  |  | > 50 µM | > 50 µM | > 50 µM | > 50 µM | > 50 µM | > 50 µM | > 50 µM |
